# SR-BI DiI inh – inhibitors of mouse SR-BI mediated HDL lipid uptake; Q61009; ldlA[mSR-BI] CHO cells, DiI-HDL uptake fluorescence, 3 h; inhibition, % at 12.5 µM; 320,000 compounds, 0.96% hits; AID 488896;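 active = mean replicate inhibition of at least 70% and a set share of replicates each scoring 70 or more; inconclusive = meets just one of the two criteria; inactive = fails both criteria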
# FXN GAA850 act – frataxin GAA850 promoter activation. HEK293 lucGAA850 FXN promoter luciferase reporter, 24 h; percent of 10 µM SAHA response. activation, % at 6 µM. 360,000 compounds, 0.56% hits. AID 540364;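 active = activation above the average of all compounds screened plus 3 SD, cutoff fixed separately per campaign, cut at about 7.5% in these data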
# SR-BI DiI-HDL act – enhances SR-BI lipid uptake from DiI-HDL. activation, % at 12.5 µM. CHO ldlA[mSR-BI] cells, DiI-HDL uptake fluorescence, 3 h; 100 = double the neutral-control signal. 320,000 compounds, 0.096% hits;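 active = mean replicate activation of at least 60% and every replicate at or above 60%; inconclusive = mean or all-replicate condition met, but not both; inactive = mean below 60% and not all replicates reaching 60%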
#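 Test system: SR-BI-overexpressing, LDLR-lacking CHO cells. Measured by: DiI fluorescence, bottom read. Medium: Ham's F12 with 0.5% BSA, HEPES 25 mM, pH 7.4. Timing: 3 h uptake period with compound, 37 °C.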
# JMJD2C inh – inhibitors of human GASC-1 (JMJD2C) demethylase. inhibition, % at 2.35 µM. AID 2099. Q9H3R0. GST-JMJD2C(1-420) H3K9me3 demethylation, DELFIA europium. 330,000 compounds, 0.069% hits;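 active = more than half of a compound's replicate wells show inhibition beyond 50%, single wells judged on their own value; inconclusive = some, but no more than half, of replicates pass 50% inhibition; inactive = no replicate passes 50% inhibition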;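 also: signal counts dimethyl H3K9 product captured on neutravidin plate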
# AHR activator – activators of human aryl hydrocarbon receptor; AHR-responsive luciferase reporter cells, luminescence; activation, % at 5 µM; 320,000 compounds, 2.5% hits; AID 2796; in the data active = activation above about 47%
# Target sequence (P35869 whole entry, looked up): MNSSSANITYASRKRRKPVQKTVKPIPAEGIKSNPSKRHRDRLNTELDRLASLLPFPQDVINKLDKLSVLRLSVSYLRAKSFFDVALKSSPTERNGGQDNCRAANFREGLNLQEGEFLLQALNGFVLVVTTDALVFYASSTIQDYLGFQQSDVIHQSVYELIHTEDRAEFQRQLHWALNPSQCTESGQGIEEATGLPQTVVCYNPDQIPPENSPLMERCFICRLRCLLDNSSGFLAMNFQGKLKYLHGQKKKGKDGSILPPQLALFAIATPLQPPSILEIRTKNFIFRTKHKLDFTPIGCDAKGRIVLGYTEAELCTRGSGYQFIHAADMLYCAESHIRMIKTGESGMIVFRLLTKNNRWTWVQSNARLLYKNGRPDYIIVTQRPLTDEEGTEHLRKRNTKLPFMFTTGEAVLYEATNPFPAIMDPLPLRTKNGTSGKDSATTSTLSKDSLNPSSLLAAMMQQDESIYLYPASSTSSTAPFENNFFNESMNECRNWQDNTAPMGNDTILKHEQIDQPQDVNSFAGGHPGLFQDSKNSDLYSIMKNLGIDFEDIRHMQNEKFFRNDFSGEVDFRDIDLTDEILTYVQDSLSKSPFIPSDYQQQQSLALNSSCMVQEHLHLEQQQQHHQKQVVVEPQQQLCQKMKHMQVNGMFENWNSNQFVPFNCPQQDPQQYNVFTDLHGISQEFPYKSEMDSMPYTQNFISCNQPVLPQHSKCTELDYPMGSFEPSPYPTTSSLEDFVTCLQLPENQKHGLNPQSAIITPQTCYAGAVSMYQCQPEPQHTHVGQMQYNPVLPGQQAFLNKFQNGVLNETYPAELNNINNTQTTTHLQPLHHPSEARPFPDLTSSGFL
# GAA30 counter – GAA30 FXN promoter activation counter-screen | 1,900 compounds, 66% hits | activation, % at 6 µM | HEK293 lucGAA30 FXN promoter luciferase, 24 h; DMSO = 0%, 5 µM ipriflavone = 100% | shares compounds with FXN GAA850 act;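 active = mean activation above the mean of solvent-only control wells plus 3 SD, cut at about 22% in these data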;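 also: counterscreen of GAA850 promoter hits where activity marks nonselective or luminescence artifacts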
# GAA850 confirm – GAA850 FXN promoter activation confirmation | shares compounds with FXN GAA850 act | HEK293 lucGAA850 FXN promoter luciferase reporter, 24 h; 100% = activation by SAHA | activation, % at 6 µM | 1,900 compounds, 86% hits;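 active = mean activation above a set limit taken from the primary screen, cut at about 8% in these data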
# A number is an active result; n = inactive; u = inconclusive; x = not tested or not shown. The list is not random: actives were taken first. Their share in the collection is about 3.7%.
SMILES,SR-BI DiI inh,FXN GAA850 act,SR-BI DiI-HDL act,JMJD2C inh,AHR activator,GAA30 counter,GAA850 confirm
CC1CCCCN1c1nc(-c2ccncc2)nc2ccccc12 (stereo not given),n,n,n,n,n,x,x
Cc1c(N=C2NN=C(c3ccc(Cl)cc3)CS2)c(=O)n(-c2ccccc2)n1C,n,n,n,n,n,x,x
CCOC(=O)c1cc(-c2ccc(OC)cc2)n(CCC(=O)NCCN2CCC(C)CC2)c1C,n,17,n,n,n,26,15
Cc1n[nH]c(C)c1CS(=O)(=O)c1ccccc1,n,n,n,n,n,x,x
c1ccc(-c2ccccn2)nc1,n,n,n,n,n,x,x
COc1cccc(-n2nnnc2SCC(=O)Nc2ccc(NC(C)=O)cc2)c1,n,n,n,n,n,x,x
OC1CCN(C(c2ccc3ncccc3c2)c2nnnn2C2CCCCC2)CC1 (stereo not given),n,7.8,n,n,n,n,n
COc1ccccc1NC(=O)N(C)C[C@H]1OCc2cnnn2CCCC(=O)N([C@H](C)CO)C[C@H]1C,x,n,x,x,x,x,x
COc1ccc(OC)c(NC(=O)NCCN2CCN(c3ccccc3)CC2)c1,n,n,n,n,n,x,x
CCOC(=O)C1=C(Nc2ccccc2)CSC1,x,n,x,x,x,x,x
O=[N+]([O-])c1ccccc1Nc1c2ccccc2nc2ccccc12,77,9.6,n,n,n,32,16
C=CCN=c1scc(C)n1/N=C/c1ccc(O)c(O)c1,n,10,n,n,n,63,28
CCOC(=O)c1c(NC(=O)CSc2nnc(-c3c[nH]c4ccccc34)n2CCOC)sc2c1CCCCC2,n,17,n,n,n,n,8.2
CCOC(=O)C1=C(O)/C(=C/c2cc(OC)c(OC)c(OC)c2)SC1=Nc1ccc(OC)cc1,n,9.6,n,n,n,n,11
c1cn2c(Nc3ccc4c(c3)OCCO4)c(-c3ccc(N4CCOCC4)cc3)nc2cn1,n,8.8,n,n,n,56,18
COc1ccc2[nH]c3c(C)c4ccncc4c(C)c3c2c1,n,12,n,n,n,n,64
CC(C)NC(=O)c1sc2nc3c(c(-c4cccs4)c2c1N)CN(C)CC3,n,n,n,n,n,x,x
COc1cc2c(cc1OC)/C(=C/C(=O)c1ccc(C)cc1)NCC2,n,8.2,n,n,x,37.4,24.3
COc1ccccc1-n1cnc2cc(NCc3ccccc3O)ccc21,n,n,n,n,n,x,x
CN(C)Cc1ccc(-c2nc3cccc4c3n2CCNC4=O)cc1,n,7.8,n,n,n,25,50
Cc1ccccc1Nc1nc(N)nc(-c2oc3ccccc3c2C)n1,n,8.6,n,n,n,101,52
Nc1ccccc1Nc1cccc(C(F)(F)F)c1,n,8.7,n,n,n,n,9.6
COc1cc(/C=C/c2ccc3cccc([N+](=O)[O-])c3n2)ccc1OCC#N,n,n,n,n,n,x,x
Cc1ccc(Nc2nc(N)c([N+](=O)[O-])c(NCc3ccco3)n2)cc1,n,8.9,n,n,n,67.4,34.0
COc1cccc(C2CC(=O)Nc3cc(C)c(C)cc32)c1 (stereo not given),x,n,x,x,x,x,x
SMILES,SR-BI DiI inh,FXN GAA850 act,SR-BI DiI-HDL act,JMJD2C inh,AHR activator,GAA30 counter,GAA850 confirm
CN(C)c1ccc(O)c2c1CC1CC3[C@@H](N(C)C)C(=O)C(C(N)=O)C(=O)[C@]3(O)C(=O)C1C2=O (stereo not given in full),n,10.8,n,x,n,35.2,10.9
CC(C)(C)c1ccc(Cn2nnc3c(=O)[nH]c(C4CCN(C(=O)Cc5cccs5)CC4)nc32)cc1,n,8.3,n,n,n,n,10.0
CN=c1scc(-c2ccco2)n1/N=C/c1ccc(O)c(O)c1,73,16,n,n,x,44,23
Cc1ccc(NC(=O)c2oc3ccccc3c2NC(=O)C2CCCO2)cc1C (stereo not given),n,8.0,n,n,74.4,106.1,37.6
Cc1ccc(-c2cc(C(F)F)n3ncc(C(=O)N4CCCCC4c4cccnc4)c3n2)cc1 (stereo not given),x,n,x,n,n,x,x
COCC(C)NC(=O)c1cc(OC)cc(OC)c1 (stereo not given),n,n,n,n,n,x,x
Cn1c(=O)c2cc(NC(=O)OCCF)ccc2n1Cc1cccc(C(F)(F)F)c1,x,n,x,x,x,x,x
CC(=O)NC(CC(=O)Oc1ccc(C)cc1Br)c1ccccc1 (stereo not given),n,n,n,n,x,x,x
CCCSc1nnc(-c2ccccc2N)c(=O)[nH]1,n,10.7,n,n,n,90.1,27.8
Cn1cc(C2=C(c3ccc(Cl)cc3Cl)C(=O)NC2=O)c2ccccc21,n,12,n,n,n,n,9.2
COc1ccc(C=NNC(=S)Nc2ccc(F)cc2)cc1OC,n,n,n,x,x,x,x
CC(C)c1nc2sc3c(NCc4ccccc4)ncnc3c2c2c1COC(C)(C)C2,n,n,n,n,n,x,x
COc1ccc2c(C(=O)NCc3ccc4c(c3)OCO4)c(-c3ccc(S(C)(=O)=O)cc3)sc2c1,n,n,n,x,n,x,x
COc1ccc(OC)c(-c2cc(C(=O)Nc3c(C)nn(Cc4ccccc4)c3C)no2)c1,n,7.8,n,n,n,n,13
Cc1cccc(CC(=O)N2CCOCC2)c1,n,n,n,n,n,x,x
S=C(Nc1ccccc1)N1CCc2ccccc21,x,n,x,n,n,x,x
O=S(=O)(NCC(Nc1ccc(Cl)cc1)c1ccccc1)c1ccc(Cl)cc1 (stereo not given),x,8.5,x,n,n,n,10.0
Cc1ccc(CCN2C(=O)CCC2(C)C(=O)NC2CCCC2)cc1 (stereo not given),n,15,n,x,n,n,n
C[C@H](CO)N1C[C@H](C)[C@H](CN(C)C(=O)Nc2ccc(F)cc2)OCc2ccccc2-c2c(n(C)c3ccccc23)C1=O,x,14,x,x,x,n,9.4
C[C@H](CO)N1C[C@H](C)[C@H](CN(C)S(=O)(=O)c2cccs2)Oc2ccc(NC(=O)Nc3ccc4c(c3)OCO4)cc2CC1=O,n,10,n,x,n,n,11
O=C(CN1CCN(Cc2ccccc2F)C1=O)NCc1cccnc1,x,13,x,n,n,n,n
CCCCN(CC)C(=O)c1cc2c(=O)n3cccc(C)c3nc2s1,n,n,n,n,n,x,x
Cc1cc(N2CCN(Cc3ccccc3)CC2)n2nc(C)c(-c3ccccc3)c2n1,n,n,n,n,n,x,x
O=C(Nc1ccc(N2CCN(C(=O)c3ccccc3)CC2)c(Cl)c1)c1ccco1,n,n,n,n,n,x,x
Nc1cccc2nc3ccccc3cc12,n,18.6,n,n,n,n,101.3
CNC[C@@H]1OCc2ccccc2-c2ccccc2C(=O)N([C@@H](C)CO)C[C@@H]1C,x,n,x,x,x,x,x
COc1ccc(C(=O)Cn2cnc3ccccc3c2=O)c(OC)c1,n,7.7,n,n,x,56.7,24.3
Cc1ccc(OCc2nc(C#N)c(NCc3ccc4c(c3)OCO4)o2)cc1,n,n,n,n,n,x,x
O=C(N/N=C/c1ccc(OC(=O)c2ccco2)cc1)c1ccccn1,n,7.8,n,n,n,114.8,33.0

# Bioassay records (PubChem BioAssay)
